ABCG2 block: blocks JC-1 efflux by human ABCG2 transporter; Q9UNQ0; IgMXP3 cells, flow cytometry; inhibition, % at 6.6 µM; 190,000 compounds, 0.1% hits; AID 1325;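 active means inhibition above 80%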;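 further: 0% = DMSO and 100% = nicardipine control wells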
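Test system: IgMXP3 cells (ABCG2) mixed with DDAO far-red-labelled CCRF-Adr cells (ABCB1). Reagent: JC-1 transporter substrate. Compound dosing: single test compound dose, 6.6 µM final. Times: 10 min compound exposure, 25 °C. Detection: flow cytometry of retained JC-1 fluorescence. Read-out basis: efflux inhibition in percent versus controls. Controls: nicardipine and DMSO wells.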
ABCB1 inh: inhibitors of human ABCB1 transporter, ABCG2 counter-screen; P08183; CCRF-Adr cells, JC-1 efflux, flow cytometry; inhibition, % at 6.6 µM; 190,000 compounds, 0.067% hits; AID 1326; in the data active means inhibition above about 40%;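 further: 0% = vehicle and 100% = reference inhibitor; higher value means more JC-1 retained so stronger ABCB1 efflux block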
MEKK2 WT-MEK5: raises or lowers MEK5 binding to wildtype human MEKK2 PB1 domain; binding response (% of control), % at 10 µM; AID 1531; 290,000 compounds, 1.1% hits; bead flow cytometry, Alexa488-MEK5 binding to MEKK2 WT; actives lie on both sides; in the data active means binding response below about 67% or above about 130%
MEKK2 mut-MEK5: signal of MEK5 binding to mutant human MEKK2 PB1 domain; percent response, % at 10 µM; 290,000 compounds, 0.35% hits; AID 1530; bead flow cytometry, Alexa488-MEK5 binding to MEKK2 mutant; in the data active means percent response above about 24%, passing the limit was not always enough
MEKK3 PB1 HTS: modulators (inhibitors or enhancers) of MEK5 binding to human MEKK3 PB1 domain; bead-based flow cytometry, Alexa488-MEK5 binding to MEKK3; actives lie on both sides; 0 = blocked by unlabeled MEK5, 100 = vehicle; 290,000 compounds, 1.4% hits; AID 1529; Q99759; binding response (% of control), % at 10 µM;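 active means binding response more than 3 SD above or below the average of its plate-row segment, actives on both sides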;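 further: Alexa488 bead fluorescence after subtracting the streptavidin-only scavenger bead signal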
MEKK2wt confirm: raises or lowers MEK5 binding to wildtype human MEKK2, retest; shares compounds with MEKK3 PB1 HTS; bead flow cytometry, Alexa488-MEK5 binding to MEKK2 WT; actives lie on both sides; binding response (% of control), % at 10 µM; 5,900 compounds, 2.4% hits; in the data active means binding response below about 16% or above about 210%; inactive means in between
MEKK2mut-MEK5: signal of MEK5 binding to mutant human MEKK2, retest; shares compounds with MEKK3 PB1 HTS; bead flow cytometry, Alexa488-MEK5 binding to MEKK2 mutant; percent response, % at 10 µM; 5,900 compounds, 2% hits; AID 1893; in the data active means percent response mostly above about 71%, no sharp cut-off; inactive means mostly below about 38%;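 further: higher means compound restores mutant binding toward wildtype level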
MEKK3 confirm: confirmation of inhibitors of MEK5 binding to human MEKK3; shares compounds with MEKK3 PB1 HTS; bead flow cytometry, Alexa488-MEK5 binding to MEKK3; stronger effect = lower value; binding response (% of control), % at 10 µM; 5,900 compounds, 1.8% hits; AID 1894;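 active means binding response below 72% of control, or above a set upper limit, though filed actives all read lower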;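 further: 100% = DMSO only wells and 0% = binding blocked by excess unlabeled MEK5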
* = called active by the depositor; . = no result given; [ ] = another dose, or the depositor's remark. Compounds with a hit are over-represented: about 2.3% of the library has one in this group of screens.

SMILES	ABCG2 block	ABCB1 inh	MEKK2 WT-MEK5	MEKK2 mut-MEK5	MEKK3 PB1 HTS	MEKK2wt confirm	MEKK2mut-MEK5	MEKK3 confirm
N#C/C(=C\c1ccc(N2CCOCC2)o1)C(=O)Nc1ccc(O)cc1	6	0	103	-1	109	.	.	.
COc1cc(C(=S)N2CCOCC2)cc(OC)c1O	.	.	57	-17	42*[inhibitor]	109	15	107
N#Cc1ccc(NC(=O)CNc2cc(S(=O)(=O)N3CCOCC3)ccc2NCC2CCCO2)cc1 (configuration not stated)	11	1	7.0*[inhibitor]	-18	5.0*[inhibitor]	104	2	107
CCCCOc1ccc(S(=O)(=O)Nc2cccnc2)cc1	15	2	-8.0*[inhibitor]	-23	1.0*[inhibitor]	100	-3	99
CCCCc1nc2sc3c(SCC(=O)NCc4ccco4)ncnc3c2c2c1CCC2	2	0	96	2	95	.	.	.
COCc1cc(C)nc(OCC(=O)N/N=C/c2ccccc2O)c1C#N	0	0	85	188*	92	98	0	99
CCOC(=O)[C@@H]1[C@H]2COc3ccccc3[C@@H]2N2C(=O)N(c3ccc(Cl)cc3)C(=O)[C@]12C	.	.	91	-6	99	.	.	.
Cc1cc(NC(=O)CSc2nnc(N)s2)c([N+](=O)[O-])cc1C	2	0	77	-4	65*[inhibitor]	97	-2	99
CC1CC(C)(C)NC(=S)N1CC(=O)N1CCN(Cc2ccccc2)CC1 (configuration not stated)	11	1	103	1	100	.	.	.
CCC1=NN(C(=O)CCc2ccccc2)C(O)(C(F)(F)F)C1 (configuration not stated)	8	2	95	-5	92	.	.	.
Cc1ccc(CCC(=O)Nc2ccc(Br)cc2)o1	.	.	96	2	95	.	.	.
COc1ccc(C2=NS(=O)(=O)N(C)C(C(=O)N(C)Cc3ccccc3)=C2)cc1OC	.	.	98	2	99	.	.	.
COc1ccc(-c2ccnc(SCC(=O)c3ccc(Cl)cc3)n2)cc1	2	0	100	8	102	.	.	.
C=CCS/C(N)=N\N=C\c1c(O)ccc2ccccc12	.	.	131	24	139*	107	5	106
CCOc1cc(CNC2CCCC2)cc(Cl)c1OCc1ccc(F)cc1	1	0	144*	14	101	149	26	97
CCCCCCCCCCCCCCCC[n+]1cccc2ccccc21	-4	0	157*	9	133*	252*	165*	112
COc1cc(/C=C2\CCc3ccccc3C2=O)cc(OC)c1OC	10	2	106	3	105	.	.	.
Cn1c(=O)c2c(SCCN3CCOCC3)nc(C3CCCC3)nc2n(C)c1=O	3	2	74	-4	58*[inhibitor]	104	-2	99
COc1ccc(OC)c(NC(=O)CCNS(=O)(=O)c2cc(Br)cnc2N)c1	.	.	99	8	104	.	.	.
O=C(NN=C1CCCC1)c1ccc(O)cc1	.	.	105	2	104	.	.	.
COc1cc(/C=N/NC(=S)Nc2cccc(C(=O)O)c2)ccc1O	0	0	111	2	143*	102	9	102
CNC(=S)N/N=C/c1ccccc1Cl	10	0	108	0	142*	102	-1	102
COc1ccc(C2c3ccc4ccccc4c3Oc3ncn(CCCN(C)C)c(=N)c32)cc1 (configuration not stated)	.	.	202*	51*	111	198	55	100
CCOC(=O)Cc1csc(NC(=O)c2sc3nc4cc(C)ccc4cc3c2N)n1	-8	-1	93	13	144*	110	13	110
Cc1ccc2c(c1)N(C(=O)CCC(=O)NC1CCN(Cc3ccccc3)CC1)CC(C)O2 (configuration not stated)	.	.	99	-1	96	.	.	.
CC(C)Cn1c(=O)c(C(=O)Nc2ccccc2S(N)(=O)=O)c(O)c2ccccc21	-1	0	99	6	102	.	.	.

High-throughput results deposited in PubChem by NMMLSC.
